Bioassay records as filed in PubChem.
STAT3 inh-1 – STAT3 signaling inhibition | U3A cells, IL-6 STAT3-luciferase reporter, luminescence; host cell line lacks STAT1 | AID 862 | 190,000 compounds, 0.89% hits | inhibition, % at 5.5 µM;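 active = inhibition above the mean inhibition across all screened compounds plus 3 SD, cut at about 44% in these data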;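 also: 0% = DMSO only wells and 100% = 100 µM nifuroxazide control wells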
HSP90 inh – blocks HSP90-mediated luciferase refolding in reticulocyte lysate; Rabbit reticulocyte lysate, luciferase refolding luminescence, 3 h; inhibition, % at 5.6 µM; 290,000 compounds, 0.91% hits; AID 1789;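 active = inhibition above the screen-wide mean plus 3 SD, computed separately per campaign, cut at about 16% in these data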;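 also: 0% = DMSO wells and 100% = 60 µM geldanamycin wells; inhibitors lower the luminescence because luciferase stays unfolded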
C8 TRAIL sens – sensitizes caspase-8 expressing cells to TRAIL; NB7+C8 cells + TRAIL, ATPlite viability luminescence; inhibition (viability loss, TRAIL sensitization), % at 10 µM; 360,000 compounds, 1% hits; AID 624354;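 active = compounds causing at least 50% loss of cell viability in the single-dose screen, relative to plate controls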
STAT3 act-1 – activators of IL-6 induced STAT3 signaling. U3A cells, IL-6 STAT3-luciferase reporter, luminescence; 100% = signal with IL-6 EC80 alone. activation (% of control), % at 5.6 µM. 190,000 compounds, 0.91% hits. AID 871;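 active = activation above the screen-wide mean of compound activation plus 3 SD, cut at about 130% in these data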;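 also: 0% = background luminescence of wells with medium and substrate only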
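Test system: Human STAT1-deficient U3A cells with stable STAT3-luciferase reporter | Also added: Interleukin-6, 33 ng/mL | Timing: Compound pre-incubation 1 h before IL-6, then 6 h stimulation at 37 °C | Technique: Luciferase reporter luminescence | Read-out: Percent of IL-6-only median luminescence | Benchmarks: IL-6-only wells as 100% reference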
STAT1 blocker – reduces IFN-gamma driven STAT1 reporter signal; NIH 3T3 STAT1-luciferase reporter, luminescence; 200,000 compounds, 0.35% hits; AID 920; inhibition, % at 5.5 µM;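 active = inhibition above a set limit, the mean inhibition across all tested compounds plus 3 SD, cut at about 34% in these data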;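 also: 0% = IFN-gamma with DMSO and 100% = IFN-gamma with 300 µM nifuroxazide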
PPC-1+TRAIL kill – kills PPC-1 cancer cells in the presence of TRAIL. PPC-1 cells + TRAIL, ATPLite viability luminescence. cell killing (% activity), % at 4 µM or 5 µM. 220,000 compounds, 0.41% hits;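 active = cell killing above 50% in the first pass at 4 µM, then a duplicate retest at 5 µM averaging 50% or more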;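 also: plate controls were cells with TRAIL plus DMSO for no effect and medium-only wells lacking cells for full effect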
STAT3 inh-2 – STAT3 inhibition, confirmation assay | inhibition, % at 5.7 µM | U3A cells, IL-6 STAT3 luciferase reporter, luminescence; cell line lacks STAT1 | shares compounds with STAT3 inh-1 | 1,200 compounds, 45% hits;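 active = inhibition above the hit cutoff computed for the primary STAT3 screen, cut at about 44% in these data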;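 also: 0% = IL-6 plus DMSO and 100% = IL-6 plus nifuroxazide control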
NFkB inh 2 – NF-kappaB inhibition in STAT3 inhibitor counter-screen. inhibition, % at 5.7 µM. HEK293T NF-kB luciferase reporter, TNF-alpha induced. AID 1308. shares compounds with STAT3 inh-1. 1,200 compounds, 36% hits;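 active = inhibition above the mean of solvent-only control wells plus 3 SD, cutoff set per campaign, cut at about 13% in these data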;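 also: 0% = TNF-alpha with DMSO and 100% = TNF-alpha with MG high control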
STAT1 inh STAT3c – STAT1 inhibition in STAT3 inhibitor counter-screen; shares compounds with STAT3 inh-1; NIH 3T3 STAT1-luciferase reporter, IFN-gamma induced, luminescence; inhibition, % at 5.7 µM; 1,200 compounds, 27% hits; AID 1317;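 active = inhibition above the mean plus 3 SD of solvent-only control wells, limit set per screening run, cut at about 16% in these data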;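 also: 0% = DMSO with IFN-gamma and 100% = nifuroxazide control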
STAT3 act-2 – confirmation of STAT3 signaling activators; AID 1267; 1,200 compounds, 64% hits; U3A STAT3-luciferase reporter, IL-6 potentiation, luminescence; U3A cells lack STAT1; 100 means same as IL-6 alone; potentiation (% of control), % at 5.7 µM; shares compounds with STAT3 act-1;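 active = percent activation of the STAT3 luciferase reporter above a set limit taken from the earlier primary screen, cut at about 130% in these data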;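 also: 0% = background signal of medium plus substrate and 100% = median of IL-6 with DMSO wells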
NFkB act STAT3ct – NF-kappaB activation in STAT3 activator counter-screen | AID 1309 | shares compounds with STAT3 act-1 | 1,200 compounds, 11% hits | human cells, NF-kappaB reporter activation | activation (% of control), % at 5.7 µM; in the data active = activation above about 120%;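 also: reporter induced by TNF-alpha stimulation; 100% = median of stimulated DMSO wells and 0% = no signal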
STAT1 act – counter-screen for STAT3 activators: STAT1 activation. activation (% of control), % at 5.7 µM. NIH 3T3 STAT1-luciferase reporter, IFN-gamma, luminescence. 1,200 compounds, 13% hits. shares compounds with STAT3 act-1;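 active = activation above the solvent-only control well mean plus 3 SD, set per screening run, cut at about 120% in these data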;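 also: 100% = IFN-gamma with DMSO median signal so 100% means no change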
PPC-1 tox – kills PPC-1 cells. AID 1447. shares compounds with PPC-1+TRAIL kill. cytotoxicity, % at 5 µM. 1,200 compounds, 50% hits. PPC-1 viability, ATPlite luminescence, overnight;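 active = reconfirmed compounds whose average cytotoxicity reaches 50% or more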;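 also: 0% = DMSO-treated cells and 100% = wells holding medium but no cells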
HSP90 confirm – HSP90 inhibition, confirmation assay; shares compounds with HSP90 inh; rabbit reticulocyte lysate, luciferase refolding luminescence, 3 h; inhibition, % at 5.9 µM; 2,300 compounds, 64% hits; in the data active = inhibition above about 18%;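 also: 0% = vehicle wells and 100% = reference inhibitor wells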
FLuc counter – blocks native firefly luciferase in HSP90 counter-screen; purified native firefly luciferase, luminescence; shares compounds with HSP90 inh; 2,300 compounds, 48% hits; inhibition, % at 5.9 µM; AID 1847;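 active = inhibition above the mean inhibition of all tested sample wells plus 3 SD, cut at about 10% in these data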;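 also: 0% = DMSO with luciferase and 100% = wells lacking luciferase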
Target sequence (P08659 whole entry, looked up): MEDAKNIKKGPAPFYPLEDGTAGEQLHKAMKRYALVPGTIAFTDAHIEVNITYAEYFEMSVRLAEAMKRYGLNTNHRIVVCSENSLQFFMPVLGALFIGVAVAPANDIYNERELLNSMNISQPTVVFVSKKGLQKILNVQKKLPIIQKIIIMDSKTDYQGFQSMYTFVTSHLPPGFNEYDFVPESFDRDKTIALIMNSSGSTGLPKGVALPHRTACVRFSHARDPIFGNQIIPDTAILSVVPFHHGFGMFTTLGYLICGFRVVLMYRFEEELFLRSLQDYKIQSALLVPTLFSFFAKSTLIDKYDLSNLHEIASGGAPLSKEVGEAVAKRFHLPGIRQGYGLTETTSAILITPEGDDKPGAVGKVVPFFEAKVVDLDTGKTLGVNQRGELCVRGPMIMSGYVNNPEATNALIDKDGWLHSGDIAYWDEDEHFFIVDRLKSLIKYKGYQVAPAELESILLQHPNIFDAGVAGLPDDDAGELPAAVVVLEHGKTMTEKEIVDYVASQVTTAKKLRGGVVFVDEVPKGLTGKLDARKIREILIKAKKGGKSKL
* = called active by the depositor; . = no result given. Shown are actives, neighbours in structure and some others; about 2.3% of the full set was active somewhere.

SMILES	STAT3 inh-1	HSP90 inh	C8 TRAIL sens	STAT3 act-1	STAT1 blocker	PPC-1+TRAIL kill	STAT3 act-2	NFkB act STAT3ct	STAT1 act	others
CC(=O)c1c(C)[nH]c(C2=NNC(=NC(C)(C)C)SC2)c1C	-7.0	0.6	0.4	110.5	-16.8	1.5	.	.	.
O=C(COc1ccc2ccccc2c1)Nc1nccs1	77.6*	23.2*	56.8*	38.5	16.7	45.9	.	.	.	STAT3 inh-2=39.4;NFkB inh 2=-17.7;STAT1 inh STAT3c=-72.1;HSP90 confirm=54.2*;FLuc counter=49.1*
CCC(NC(=O)/C(=C\c1ccc2c(c1)OCO2)NC(C)=O)C(=O)O (centres undefined)	7.7	-0.3	-5.4	91.6	1.1	7.6	.	.	.
Cc1cc(O)c(NC(=O)c2ccc(Br)o2)cc1C	-70.8	0.3	2.2	160.8*	11.7	19.3	150.6*	115.2	95.3
CSc1nc2ccc(NS(=O)(=O)c3cccc(Cl)c3Cl)cc2s1	5.6	-0.9	-10.0	97.7	-11.8	12.8	.	.	.
CCCCN1C(=O)C(NC(C)=O)c2cc(Br)ccc21 (centres undefined)	-9.1	-1.3	10.2	111.9	-3.1	0.3	.	.	.	PPC-1 tox=-13.9
CCN(CC)C(=O)C(Sc1ccccc1)c1ccccc1 (centres undefined)	-7.7	3.5	-4.4	103.7	-8.5	-0.5	.	.	.	PPC-1 tox=2.1
Cc1ccc(CNC(=O)CN2NS(=O)(=O)c3ccccc3C2=O)cc1	.	.	-0.9	.	.	.	.	.	.
Cc1c(C(=O)Nc2ccc3c(c2)OCCO3)oc2ccc(Br)cc12	.	.	2.8	.	.	.	.	.	.
COc1cccc(-c2cc(=O)c3cc(NC(=O)c4ccc(N(C)C)cc4)ccc3[nH]2)c1	-49.4	2.4	.	138.9*	-3.0	39.3	112.4	160.9*	105.9
COc1ccc2[nH]c3c(N4CCc5ccccc5C4)ncnc3c2c1	.	-4.9	43.0	.	.	43.5	.	.	.
CC1(C)SC(=S)N(/N=C/c2ccccc2)C1N(O)C(=O)Nc1ccc([N+](=O)[O-])cc1 (centres undefined)	-2.7	-2.1	2.1	105.9	-7.2	0.9	.	.	.
COc1cc(C2c3cc4c(cc3C(O)C3COCC23)OCO4)cc(OC)c1OC (centres undefined)	.	.	10.8	.	.	.	.	.	.
Cc1ccc(O)c(-c2cc(-c3ccccc3F)[nH]n2)c1	-65.2	-4.6	10.8	160.3*	-9.7	22.1	147.7*	116.8	111.4
COc1cc(C(=O)N/N=C(\c2ccccc2)c2ccccn2)cc(OC)c1OC	8.0	2.0	30.7	95.5	3.4	25.5	.	.	.	PPC-1 tox=29.1
CC(C)C[C@H]1CN=C(N(C)C)N1CC1CCCCCC1	.	.	14.0	.	.	.	.	.	.
O=C(Nc1ccc(N2CCCCC2)cc1)c1ccccc1	66.5*	27.6*	73.6*	48.6	5.3	65.5*	.	.	.	STAT3 inh-2=18.7;NFkB inh 2=-16.5;STAT1 inh STAT3c=-86.8;PPC-1 tox=61.2*
COCCn1c(/C=C/c2ccccc2)nc2ccccc21	18.4	-8.0	41.3	88.5	-54.0	42.0	.	.	.
Cc1ccc(C(=O)n2c(=S)nc3ccccn32)cc1	49.6*	10.7	.	62.0	-54.9	90.8*	.	.	.	STAT3 inh-2=13.6;NFkB inh 2=-31.3;STAT1 inh STAT3c=-179.6;PPC-1 tox=90.3*
O=[N+]([O-])c1ccc(S(=O)(=O)N2CCN(Cc3c[nH]c4ccccc34)CC2)cc1	-61.8	3.8	3.2	151.8*	13.8	7.4	155.2*	104.5	99.7
CCCc1nc2oc3c(Cl)ncnc3c2c2c1CCCC2	.	-2.3	14.2	.	.	31.4	.	.	.
Cc1ccc2nc(-c3ccc(SCC(=O)O)nc3)[nH]c2c1	10.3	9.2	48.0	93.2	4.7	30.2	.	.	.
N#Cc1ccc(C23CC4(C2)[C@H](CN(Cc2ccc(-c5ccccc5)cc2)[C@@H]4c2ccccc2)C3c2ccccc2)cc1 (some centres undefined)	.	.	8.4	.	.	-3.7	.	.	.
N#Cc1c(C(F)(F)F)cc(-c2ccccc2)nc1SCCN1CCOCC1	-56.3	2.1	8.0	151.6*	10.8	-6.6	145.6*	104.9	95.8
Cc1cc(NC(=O)CSc2nc(C3CCCCC3)nc3ccccc23)no1	13.1	0.2	-28.4	92.5	8.1	-0.3	.	.	.
SMILES	STAT3 inh-1	HSP90 inh	C8 TRAIL sens	STAT3 act-1	STAT1 blocker	PPC-1+TRAIL kill	STAT3 act-2	NFkB act STAT3ct	STAT1 act	others
Cc1cnc(NC(=O)C2COc3ccccc3O2)s1 (centres undefined)	71.4*	46.4*	19.3	45.1	-7.3	11.5	.	.	.	STAT3 inh-2=40.7;NFkB inh 2=-28.6;STAT1 inh STAT3c=-96.6;HSP90 confirm=70.3*;FLuc counter=70.5*
Oc1ccccc1/C=N/Nc1cccc2cccnc12	-66.9	-2.6	25.8	161.9*	11.3	-8.2	164.4*	98.4	92.6
Cc1ccc(-n2nc(C)cc2NC(=O)c2ccc(C)s2)cc1	-37.0	-0.2	-3.8	135.9*	-0.2	19.1	113.8	102.0	97.0
Cc1cc(C)c2oc(-c3ccc(Cl)c(NC(=O)c4ccc(C#N)cc4F)c3)nc2c1	-81.4	0.9	20.7	173.2*	-11.1	25.4	165.2*	100.8	108.3
COc1cc(N)ccc1NC(=O)c1cccs1	12.0	0.4	1.2	93.5	-9.3	-1.2	.	.	.	PPC-1 tox=4.1
COc1ccc(/C=C\c2nc(=O)c3ccccc3o2)cc1	62.3*	21.2*	60.6*	49.4	-1.0	60.0*	.	.	.	STAT3 inh-2=-9.3;NFkB inh 2=-6.9;STAT1 inh STAT3c=-2.9;PPC-1 tox=56.6*;HSP90 confirm=30.6*;FLuc counter=14.4*
O=C(c1ccco1)N1CCC(c2ccccc2)C1 (centres undefined)	17.1	-1.9	-5.8	91.7	-16.2	4.0	.	.	.
O=C1CC(c2ccccc2Cl)=NN(c2ncnc3ccccc23)C1=O	-59.6	0.7	-8.3	147.9*	-9.5	3.2	145.6*	109.3	110.5
Cc1ccccc1NC(=O)c1cnc2ccccn2c1=O	72.3*	10.4	68.0*	43.7	16.5	58.9*	.	.	.	STAT3 inh-2=36.0;NFkB inh 2=-6.1;STAT1 inh STAT3c=-76.8;PPC-1 tox=60.9*
COc1ccc(CCNC(=O)CNC(=O)c2ccc3c(c2)OCO3)cc1OC	.	0.0	4.4	.	.	.	.	.	.
